{"data": "Published values of several laboratories", "note": "Each line is one published result; the experiments were not run side by side."}
{"SMILES": "O=C(COc1ccc(N2C(=O)[C@@H]3[C@@H]4C=C[C@@H]([C@H]5C[C@@H]45)[C@@H]3C2=O)cc1)c1cc(Cl)cc(Cl)c1", "test system": "mouse, brain", "setting": "oral, 20 mg/kg", "Cmax": "5000 nM"}
{"SMILES": "CC(=O)O[C@@]12CO[C@@H]1C[C@H](O)[C@@]1(C)C(=O)[C@H](O)C3=C(C)[C@@H](OC(=O)[C@H](O)[C@@H](NC(=O)OC(C)(C)C)c4ccccc4)C[C@@](O)([C@@H](OC(=O)c4ccccc4)[C@H]21)C3(C)C", "test system": "male Kunming mouse, plasma", "setting": "oral, 20 mg/kg", "Cmax": "4.1 ng/mL"}
{"SMILES": "O=C1CCN2C(=O)c3ccccc3C2C(=O)Nc2ccccc21 (centres unmarked)", "test system": "male Swiss mouse, plasma", "setting": "oral, 100 mg/kg", "Cmax": "617 nM"}
{"SMILES": "C=CS(=O)(=O)c1ccc(Nc2nc(OCC3CCCCC3)c3nc[nH]c3n2)cc1", "test system": "male BALB/c mouse, plasma", "setting": "intraperitoneal, 20 mg/kg, single dose", "Cmax": "190 ng/mL"}
{"SMILES": "Nc1ncn([C@H]2C[C@H](O)[C@@H](CO)O2)c(=O)n1", "test system": "female C57BL/6 mouse, plasma", "setting": "oral, 0.4 mg/kg", "Cmax": "118 ng/mL"}
{"SMILES": "Cc1c(C(=O)O)ccc2c3n(nc12)[C@@H]1[C@H](C3)N(CC2CC2)[C@@]2(C(=O)Nc3cc(Cl)ccc32)[C@H]1c1cccc(Cl)c1F", "test system": "female mouse, plasma", "setting": "oral, 5 mg/kg", "Cmax": "7400 nM"}
{"SMILES": "CCN1CCN(Cc2ccc(NC(=O)c3ccc(C)c(NC(=O)c4cncc(-c5cccs5)c4)c3)cc2C(F)(F)F)CC1", "test system": "mouse, plasma", "setting": "intraperitoneal, 10 mg/kg, single dose", "Cmax": "488 ng/mL"}
{"SMILES": "O=C(ONc1nc2nonc2nc1Nc1ccccc1F)c1ccc(OC(F)(F)F)cc1", "test system": "male C57BL/6 mouse, plasma", "setting": "oral, 10 mg/kg", "Cmax": "1.9 nM"}
